In ChEMBL document CHEMBL1151461, “Madurahydroxylactone derivatives as dual inhibitors of human immunodeficiency virus type 1 integrase and RNase H” (Antimicrob Agents Chemother, 2008):

Legend:
[1] = Inhibition of HIV1 RNase H by FRET high-throughput assay; parameters: species or system Human immunodeficiency virus 1
Summary of the method: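 3′-fluorescein/5′-DABCYL RNA/DNA hybrid (0.16 nM) preincubated with compound; reaction started with 7.5 nM HIV-1 RNase H, 30 min at room temperature, EDTA quench, fluorescence intensity read. IC50 as mean ± SD of ≥3 independent experiments, or single experiment where footnoted.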

[2] = target: Human immunodeficiency virus type 1 integrase (Human immunodeficiency virus 1, UniProt Q7ZJM1); test: Inhibition of HIV1 recombinant integrase by electrochemiluminescent-based high-throughput strand transfer assay
Summary of the method: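 Biotinylated, 3′-end-preprocessed donor DNA incubated 30 min at 37°C with 250 nM recombinant integrase; compound added, strand transfer started with ruthenium-labeled duplex target DNA, 60 min at 37°C; electrochemiluminescence read. IC50 as mean ± SD of ≥3 independent experiments, or single experiment where footnoted.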

[3] = tested on: Human immunodeficiency virus 1; test: Selectivity, ratio of IC50 for HIV1 recombinant integrase to IC50 for HIV1 RNase H
[4] = tested on: Human immunodeficiency virus 1; test: Selectivity, ratio of IC50 for HIV1 RNase H to IC50 for HIV1 recombinant integrase
Summary of the method: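 Ratio of the IC50s from two assays run on the same compounds. Integrase: a biotinylated 3′-preprocessed donor DNA was preincubated 30 min at 37°C with 250 nM recombinant HIV-1 integrase. Compound was then added, ruthenium-labelled target DNA started strand transfer, 60 min at 37°C, electrochemiluminescent read-out. RNase H: 0.16 nM 3′-fluorescein/5′-DABCYL RNA/DNA hybrid with 7.5 nM enzyme, 30 min at room temperature, EDTA quench, FRET fluorescence.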

[5] = target: Human immunodeficiency virus type 1 integrase (Human immunodeficiency virus 1) (UniProt Q7ZJM1); test: Selectivity for inhibition of HIV1 recombinant integrase strand transfer activity over 3'-end processing
Human immunodeficiency virus type 1 integrase (Human immunodeficiency virus 1), sequence (Q7ZJM1 as listed by the source): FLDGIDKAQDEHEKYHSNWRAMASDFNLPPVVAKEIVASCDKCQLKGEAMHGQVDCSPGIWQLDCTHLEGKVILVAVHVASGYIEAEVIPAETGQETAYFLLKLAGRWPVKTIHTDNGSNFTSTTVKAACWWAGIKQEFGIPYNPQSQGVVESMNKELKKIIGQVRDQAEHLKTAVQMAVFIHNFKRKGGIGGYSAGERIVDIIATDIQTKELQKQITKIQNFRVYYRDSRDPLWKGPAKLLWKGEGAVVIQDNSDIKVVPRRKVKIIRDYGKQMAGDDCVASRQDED

Human immunodeficiency virus type 1 integrase, sequence (Q7ZJM1 whole entry): as the sequence (Q7ZJM1 as listed by the source) above

## CCOC(=O)Cn1ncc2cc3c(c(O)c2c1=O)-c1c(O)c2c(c(OC)c1CC3)C(=O)c1c(cc(O)c(C)c1O)C2=O
[1]
  IC50: 2.11 µM
[2]
  IC50: 2.67 µM

## COc1c2c(c(O)c3c1C(=O)c1c(cc(O)c(C)c1O)C3=O)-c1c(cc(/C=N/NS(=O)(=O)c3ccc(C)cc3)c(C(=O)O)c1O)CC2
[1]
  IC50: 5.88 µM
[2]
  IC50: 22 µM

## COc1c2c(c(O)c3c1C(=O)c1c(cc(O)c(C)c1O)C3=O)-c1c(cc(C(=O)O)c(C(=O)O)c1O)CC2
[1]
  IC50: 3.48 µM
[2]
  IC50: 13.2 µM

## COc1c2c(c(O)c3c1C(=O)c1c(cc(O)c(C)c1O)C3=O)-c1c(cc3c(c1O)C(=O)N(N(C)C)C3O)CC2 (centres undefined)
[1]
  IC50: 6.97 µM
[2]
  IC50: 7.7 µM

## COc1c2c(c(OC(C)=O)c3c1C(=O)c1c(cc(OC(C)=O)c(C)c1OC(C)=O)C3=O)-c1c(cc3cnn(-c4ccccc4)c(=O)c3c1OC(C)=O)CC2
[1]
  IC50: 3.14 µM
[3]
  Ratio IC50: 100
[2]
  IC50: > 333 µM

## CO/N=C/c1cc2c(c(O)c1C(=O)O)-c1c(O)c3c(c(OC)c1CC2)C(=O)c1c(cc(O)c(C)c1O)C3=O
[1]
  IC50: 10.1 µM
[2]
  IC50: 12.5 µM

## COc1c2c(c(O)c3c1C(=O)c1c(cc(O)c(C)c1O)C3=O)-c1c(cc3c(c1O)C(=O)N1c4ccccc4CNC31)CC2 (centres undefined)
[1]
  IC50: 0.78 µM
[3]
  Ratio IC50: 100
[2]
  IC50: 108 µM

## COc1c2c(c(O)c3c1C(=O)c1c(cc(O)c(C)c1O)C3=O)-c1c(cc3c(c1O)C(=O)N1C(C(=O)O)CSC31)CC2 (centres undefined)
[1]
  IC50: 15.7 µM
[2]
  IC50: 20 µM

## COc1c2c(c(O)c3c1C(=O)c1c(cc(O)c(C)c1O)C3=O)-c1c(cc3cnn(C(=N)N)c(=O)c3c1O)CC2
[1]
  IC50: 5.28 µM
[2]
  IC50: 3.02 µM

## COc1c2c(c(O)c3c1C(=O)c1c(cc(O)c(C)c1O)C3=O)-c1c(cc3cn[nH]c(=O)c3c1O)CC2
[1]
  IC50: 4.06 µM
[2]
  IC50: 4.06 µM

## COc1c2c(c(O)c3c1C(=O)c1c(cc(O)c(C)c1O)C3=O)-c1c(cc3cnn(-c4ccccc4)c(=O)c3c1O)CC2
[1]
  IC50: 2.58 µM
[4]
  Ratio IC50: 100
[5]
  fold change (FC): 20
[2]
  IC50: 0.41 µM

## CCCn1ncc2cc3c(c(O)c2c1=O)-c1c(O)c2c(c(OC)c1CC3)C(=O)c1c(cc(O)c(C)c1O)C2=O
[1]
  IC50: 8.96 µM
[2]
  IC50: 6.34 µM

## CCCn1ncc2cc3c(c(O)c2c1=O)-c1c(O)c2c(c(OC)c1CC3)C(=O)c1c(cc(OC(=O)OC)c(C)c1OC(C)=O)C2=O
[1]
  IC50: 8.98 µM
[2]
  IC50: > 333 µM

## COc1c2c(c(O)c3c1C(=O)c1c(cc(O)c(C)c1O)C3=O)-c1c(cc(/C=N/NC(C)(C)C)c(C(=O)O)c1O)CC2
[1]
  IC50: 0.69 µM
[3]
  Ratio IC50: > 100
[2]
  IC50: 122 µM

## COC(=O)Oc1cc2c(c(O)c1C)C(=O)c1c(OC)c3c(c(O)c1C2=O)-c1c(cc2cnn(-c4ccccc4)c(=O)c2c1O)CC3
[1]
  IC50: 1.43 µM
[3]
  Ratio IC50: 100
[2]
  IC50: 200 µM

## COc1c2c(c(O)c3c1C(=O)c1c(cc(O)c(C)c1O)C3=O)-c1c(cc3cnn(-c4ccc(C(=O)O)cc4)c(=O)c3c1O)CC2
[1]
  IC50: 9.11 µM
[2]
  IC50: 3.45 µM

## COc1c2c(c(O)c3c1C(=O)c1c(cc(O)c(C)c1O)C3=O)-c1c(cc3c(c1O)C(=O)N1c4ccccc4SC31)CC2 (centres undefined)
[1]
  IC50: 0.31 µM
[3]
  Ratio IC50: 10
[4]
  Ratio IC50: 100
[2]
  IC50: 96 µM

## COc1c2c(c(O)c3c1C(=O)c1c(cc(O)c(C)c1O)C3=O)-c1c(cc(/C=N/NC(=O)c3ccccc3O)c(C(=O)O)c1O)CC2
[1]
  IC50: 3.54 µM
[2]
  IC50: 6.09 µM

## COc1c2c(c(O)c3c1C(=O)c1c(cc(O)c(C)c1O)C3=O)-c1c(cc(/C=N/C34CC5CC(CC(C5)C3)C4)c(C(=O)O)c1O)CC2
[1]
  IC50: 9.41 µM
[2]
  IC50: 37 µM

## COc1c2c(c(O)c3c1C(=O)c1c(cc(O)c(C)c1O)C3=O)-c1c(cc3c(c1O)C(=O)N1CCCNC31)CC2 (centres undefined)
[1]
  IC50: 7.16 µM
[2]
  IC50: 56 µM

## COc1c2c(c(O)c3c1C(=O)c1c(cc(O)c(C)c1O)C3=O)-c1c(cc3cnn(CCOC(C)=O)c(=O)c3c1O)CC2
[1]
  IC50: 8.63 µM
[2]
  IC50: 6.28 µM

## COc1c2c(c(O)c3c1C(=O)c1c(cc(O)c(C)c1O)C3=O)-c1c(cc(/C=N/NC(=N)N)c(C(=O)O)c1O)CC2
[1]
  IC50: 5.65 µM
[2]
  IC50: 3.15 µM

## COc1c2c(c(O)c3c1C(=O)c1c(cc(O)c(C)c1O)C3=O)-c1c(cc(/C=N/NC(=O)c3ccccc3)c(C(=O)O)c1O)CC2
[1]
  IC50: 3.1 µM
[2]
  IC50: 14.6 µM

## COc1c2c(c(O)c3c1C(=O)c1c(cc(O)c(C)c1O)C3=O)-c1c(cc3cnn(CC(=O)O)c(=O)c3c1O)CC2
[1]
  IC50: 10.2 µM
[2]
  IC50: 4.62 µM

## COc1c2c(c(OCc3ccccc3)c3c1C(=O)c1c(cc(OCc4ccccc4)c(C)c1OCc1ccccc1)C3=O)-c1c(cc3cnn(CC(=O)O)c(=O)c3c1OCc1ccccc1)CC2
[1]
  IC50: 22.4 µM
[2]
  IC50: 106 µM

## COc1c2c(c(O)c3c1C(=O)c1c(cc(O)c(C)c1O)C3=O)-c1c(cc(C3NCc4ccccc4N3)c(C(=O)O)c1O)CC2 (centres undefined)
[1]
  IC50: 5.86 µM
[2]
  IC50: 40 µM

## CCCn1ncc2cc3c(c(OC(C)=O)c2c1=O)-c1c(c(OC)c2c(c1OC(C)=O)C(=O)c1cc(OC(C)=O)c(C)c(OC(C)=O)c1C2=O)CC3
[1]
  IC50: 10.5 µM
[2]
  IC50: > 333 µM

## COc1c2c(c(O)c3c1C(=O)c1c(cc(O)c(C)c1O)C3=O)-c1c(cc(/C=N/Nc3ccc([N+](=O)[O-])cc3)c(C(=O)O)c1O)CC2
[1]
  IC50: 14 µM
[2]
  IC50: 2.2 µM
